Measured values published in ChEMBL document CHEMBL1138564, “Microwave-induced synthesis and anti-microbial activities of 7,10,11,12-tetrahydrobenzo[c]acridin-8(9H)-one derivatives” (2009).
Converted amounts (≈) assume the structure as drawn.

Columns and labels:
[1] = tested on: Trichoderma viride; test: Antimicrobial activity against Trichoderma viride NCIM 1195 at 500 ug/disk after 72 hrs by disk diffusion method; format: functional; details: NCIM 1195, 72 h, read-out: DIZ
How it was run: (§1)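 Fungal disc diffusion. 100 µl of suspension at 10⁶ CFU/ml was spread on Sabouraud's dextrose agar. Discs carrying test compound in DMSO were applied, with a DMSO-only disc as negative control. Plates were incubated at 27 °C for 72 h, and the zone of inhibition diameter was measured.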

[2] = tested on: Klebsiella aerogenes; test: Antimicrobial activity against Klebsiella aerogenes NCIM 2239 at 1000 ug/disk after 24 hrs by disk diffusion method; format: functional; details: NCIM 2239, 24 h, read-out: DIZ
How it was run: (§2)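 Disc diffusion on Mueller–Hinton agar. 100 µl of bacterial suspension at 10⁸ CFU/ml is spread on the plate. Discs carry test compounds at two loadings, dissolved in DMSO; DMSO alone serves as negative control. Ofloxacin disc is the positive reference. Plates are incubated at 37 °C for 24 h, and the inhibition zone diameter is measured.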

[3] = tested on: Lipomyces lipofer; test: Antimicrobial activity against Lipomyces lipofer NCIM 3252 at 1000 ug/disk after 72 hrs by disk diffusion method; format: functional; details: NCIM 3252, 72 h, read-out: DIZ
How it was run: (§3)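 Disc diffusion on Sabouraud's dextrose agar. 100 µl of fungal suspension at 10⁶ CFU/ml is spread on the plate. Discs carry test compounds at two loadings in DMSO; DMSO alone is the negative control. Clotrimazole disc is the positive reference. Plates are incubated at 27 °C for 72 h, and the zone of inhibition diameter is measured.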

[4] = tested on: Escherichia coli; test: Antimicrobial activity against Escherichia coli NCIM 2065 after 24 hrs by serial dilution method; format: functional; details: NCIM 2065, 24 h
How it was run: (§4)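 Broth dilution MIC in nutrient broth, run only for organisms found sensitive in disc diffusion. Compounds are two-fold serially diluted in 1 ml sterile broth per tube, spanning 3.9 to 1000. Inoculated tubes are incubated at 37 °C for 24 h.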

[5] = tested on: Aliivibrio fischeri; test: Antimicrobial activity against Vibrio fischeri NCIM 2154 at 500 ug/disk after 24 hrs by disk diffusion method; format: functional; details: NCIM 2154, 24 h, read-out: DIZ
How it was run: (§5)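 Disc diffusion. 100 µl of bacterial suspension at 10⁸ CFU/ml was spread on Mueller–Hinton agar. Discs loaded with test compound dissolved in DMSO were placed on the lawn, with a DMSO-only disc as negative control. Plates were incubated at 37 °C for 24 h, and the inhibition zone diameter was measured.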

[6] = tested on: Aspergillus flavus; test: Antimicrobial activity against Aspergillus flavus NCIM 902 at 1000 ug/disk after 72 hrs by disk diffusion method; format: functional; details: NCIM 902, 72 h, read-out: DIZ; how it was run: as §3
[7] = tested on: Rhodotorula mucilaginosa; test: Antimicrobial activity against Rhodotorula rubra NCIM 3174 at 500 ug/disk after 72 hrs by disk diffusion method; format: functional; details: NCIM 3174, 72 h, read-out: DIZ; how it was run: as §1
[8] = tested on: Trichoderma viride; test: Antimicrobial activity against Trichoderma viride NCIM 1195 after 72 hrs by serial dilution method; format: functional; details: NCIM 1195, 72 h
How it was run: (§6)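 MIC by broth dilution in Sabouraud's dextrose broth, run only on fungi found sensitive in the disc assay. Twofold serial dilutions were made in 1 ml broth per tube, covering 3.9 to 1000. Inoculated tubes were incubated at 27 °C for 72 h.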

[9] = tested on: Rhodotorula mucilaginosa; test: Antimicrobial activity against Rhodotorula rubra NCIM 3174 at 1000 ug/disk after 72 hrs by disk diffusion method; format: functional; details: NCIM 3174, 72 h, read-out: DIZ; how it was run: as §1
[10] = tested on: Aliivibrio fischeri; test: Antimicrobial activity against Vibrio fischeri NCIM 2154 after 24 hrs by serial dilution method; format: functional; details: NCIM 2154, 24 h
[11] = tested on: Rhodococcus corynebacterioides; test: Antimicrobial activity against Corynebacterium rubrum NCIM 2252 at 1000 ug/disk after 24 hrs by disk diffusion method; format: functional; details: Rhodococcoides corynebacterioides, NCIM 2252, 24 h; read-out: DIZ; how it was run: as §2
[12] = tested on: Bacillus cereus; test: Antimicrobial activity against Bacillus cereus NCIM 2155 at 1000 ug/disk after 24 hrs by disk diffusion method; format: functional; details: NCIM 2155, 24 h, read-out: DIZ; how it was run: as §2
[13] = tested on: Pseudomonas aeruginosa; test: Antimicrobial activity against Pseudomonas aeruginosa NCIM 2200 at 1000 ug/disk after 24 hrs by disk diffusion method; format: functional; details: NCIM 2200, 24 h, read-out: DIZ; how it was run: as §2
[14] = tested on: Staphylococcus; test: Antimicrobial activity against Staphylococcus albus NCIM 2178 at 1000 ug/disk after 24 hrs by disk diffusion method; format: functional; details: NCIM 2178, 24 h, read-out: DIZ; how it was run: as §5
[15] = tested on: Penicillium chrysogenum; test: Antimicrobial activity against Penicillium chrysogenum NCIM 707 at 500 ug/disk after 72 hrs by disk diffusion method; format: functional; details: NCIM 707, 72 h, read-out: DIZ; how it was run: as §3
[16] = tested on: Bacillus cereus; test: Antimicrobial activity against Bacillus cereus NCIM 2155 at 500 ug/disk after 24 hrs by disk diffusion method; format: functional; details: NCIM 2155, 24 h, read-out: DIZ; how it was run: as §2
[17] = tested on: Staphylococcus; test: Antimicrobial activity against Staphylococcus albus NCIM 2178 at 500 ug/disk after 24 hrs by disk diffusion method; format: functional; details: NCIM 2178, 24 h, read-out: DIZ; how it was run: as §5
[18] = tested on: Escherichia coli; test: Antimicrobial activity against Escherichia coli NCIM 2065 at 1000 ug/disk after 24 hrs by disk diffusion method; format: functional; details: NCIM 2065, 24 h, read-out: DIZ; how it was run: as §2
[19] = tested on: Lipomyces lipofer; test: Antimicrobial activity against Lipomyces lipofer NCIM 3252 at 500 ug/disk after 72 hrs by disk diffusion method; format: functional; details: NCIM 3252, 72 h, read-out: DIZ; how it was run: as §3
[20] = tested on: Klebsiella aerogenes; test: Antimicrobial activity against Klebsiella aerogenes NCIM 2239 at 500 ug/disk after 24 hrs by disk diffusion method; format: functional; details: NCIM 2239, 24 h, read-out: DIZ; how it was run: as §2
[21] = tested on: Aliivibrio fischeri; test: Antimicrobial activity against Vibrio fischeri NCIM 2154 at 1000 ug/disk after 24 hrs by disk diffusion method; format: functional; details: NCIM 2154, 24 h, read-out: DIZ; how it was run: as §5
[22] = tested on: Bacillus subtilis; test: Antimicrobial activity against Bacillus subtilis NCIM 2063 at 500 ug/disk after 24 hrs by disk diffusion method; format: functional; details: NCIM 2063, 24 h, read-out: DIZ; how it was run: as §2
[23] = tested on: Bacillus subtilis; test: Antimicrobial activity against Bacillus subtilis NCIM 2063 after 24 hrs by serial dilution method; format: functional; details: NCIM 2063, 24 h; how it was run: as §4
[24] = tested on: Aspergillus parasiticus; test: Antimicrobial activity against Aspergillus parasiticus NCIM 904 at 500 ug/disk after 72 hrs by disk diffusion method; format: functional; details: NCIM 904, 72 h, read-out: DIZ; how it was run: as §3
[25] = tested on: Proteus vulgaris; test: Antimicrobial activity against Proteus vulgaris NCIM 2027 at 1000 ug/disk after 24 hrs by disk diffusion method; format: functional; details: NCIM 2027, 24 h, read-out: DIZ; how it was run: as §2
[26] = tested on: Proteus vulgaris; test: Antimicrobial activity against Proteus vulgaris NCIM 2027 at 500 ug/disk after 24 hrs by disk diffusion method; format: functional; details: NCIM 2027, 24 h, read-out: DIZ; how it was run: as §2
[27] = tested on: Rhodotorula mucilaginosa; test: Antimicrobial activity against Rhodotorula rubra NCIM 3174 after 72 hrs by serial dilution method; format: functional; details: NCIM 3174, 72 h; how it was run: as §6
[28] = tested on: Aspergillus parasiticus; test: Antimicrobial activity against Aspergillus parasiticus NCIM 904 at 1000 ug/disk after 72 hrs by disk diffusion method; format: functional; details: NCIM 904, 72 h, read-out: DIZ; how it was run: as §3
[29] = tested on: Salmonella typhimurium; test: Antimicrobial activity against Salmonella Typhimurium NCIM 2501 at 1000 ug/disk after 24 hrs by disk diffusion method; format: functional, Salmonella enterica subsp. enterica serovar Typhimurium; details: Salmonella enterica, NCIM 2501, 24 h; read-out: DIZ; how it was run: as §5
[30] = tested on: Rhodococcus corynebacterioides; test: Antimicrobial activity against Corynebacterium rubrum NCIM 2252 at 500 ug/disk after 24 hrs by disk diffusion method; format: functional; details: Rhodococcoides corynebacterioides, NCIM 2252, 24 h; read-out: DIZ; how it was run: as §2
[31] = tested on: Escherichia coli; test: Antimicrobial activity against Escherichia coli NCIM 2065 at 500 ug/disk after 24 hrs by disk diffusion method; format: functional; details: NCIM 2065, 24 h, read-out: DIZ; how it was run: as §2
[32] = tested on: Aspergillus fumigatus; test: Antimicrobial activity against Aspergillus fumigatus NCIM 902 at 1000 ug/disk after 72 hrs by disk diffusion method; format: functional; details: NCIM 902, 72 h, read-out: DIZ; how it was run: as §3
[33] = tested on: Salmonella typhimurium; test: Antimicrobial activity against Salmonella Typhimurium NCIM 2501 at 500 ug/disk after 24 hrs by disk diffusion method; format: functional, Salmonella enterica subsp. enterica serovar Typhimurium; details: Salmonella enterica, NCIM 2501, 24 h; read-out: DIZ; how it was run: as §5
[34] = tested on: Aspergillus flavus; test: Antimicrobial activity against Aspergillus flavus NCIM 902 at 500 ug/disk after 72 hrs by disk diffusion method; format: functional; details: NCIM 902, 72 h, read-out: DIZ; how it was run: as §3

## CC1(C)CC(=O)C2=C(C1)Nc1c(ccc3ccccc13)C2c1cccc([N+](=O)[O-])c1 (centres undefined)
[1]
  zone of inhibition at 500 µg/disc: 10 mm
[2]
  zone of inhibition at 1000 µg/disc: 11 mm
[3]
  zone of inhibition at 1000 µg/disc: 11 mm
[4]
  MIC: 3.9 µg/mL (≈ 9.79 µM)
[5]
  zone of inhibition at 500 µg/disc: 7 mm
[6]
  zone of inhibition at 1000 µg/disc: 13 mm
[7]
  zone of inhibition at 500 µg/disc: 10 mm
[8]
  MIC: 31.2 µg/mL (≈ 78.3 µM)
[9]
  zone of inhibition at 1000 µg/disc: 15 mm
[10]
  MIC: 62.5 µg/mL (≈ 157 µM)
[11]
  zone of inhibition at 1000 µg/disc: 9 mm
[12]
  zone of inhibition at 1000 µg/disc: 13 mm
[13]
  zone of inhibition at 1000 µg/disc: 8 mm
[14]
  zone of inhibition at 1000 µg/disc: 9 mm
[15]
  zone of inhibition at 500 µg/disc: 8 mm
[16]
  zone of inhibition at 500 µg/disc: 10 mm
[17]
  zone of inhibition at 500 µg/disc: 7 mm
[18]
  zone of inhibition at 1000 µg/disc: 15 mm
[19]
  zone of inhibition at 500 µg/disc: 8 mm
[20]
  zone of inhibition at 500 µg/disc: 8 mm
[21]
  zone of inhibition at 1000 µg/disc: 10 mm
[22]
  zone of inhibition at 500 µg/disc: 9 mm
[23]
  MIC: 31.2 µg/mL (≈ 78.3 µM)
[24]
  zone of inhibition at 500 µg/disc: 10 mm
[25]
  zone of inhibition at 1000 µg/disc: 9 mm
[26]
  zone of inhibition at 500 µg/disc: 7 mm
[27]
  MIC: 7.8 µg/mL (≈ 19.6 µM)
[28]
  zone of inhibition at 1000 µg/disc: 16 mm
[29]
  zone of inhibition at 1000 µg/disc: 13 mm
[30]
  zone of inhibition at 500 µg/disc: 8 mm
[31]
  zone of inhibition at 500 µg/disc: 10 mm
[32]
  zone of inhibition at 1000 µg/disc: 10 mm
[33]
  zone of inhibition at 500 µg/disc: 10 mm
[34]
  zone of inhibition at 500 µg/disc: 9 mm
